According to ChEMBL document CHEMBL3045158, “Synthesis and antiviral activities of chiral thiourea derivatives containing an alpha-aminophosphonate moiety” (J Agric Food Chem, 2009):
≈ marks a conversion by molar mass, not a printed value.

Key:
Tobacco mosaic virus [1] = assay: Antiviral activity against Tobacco mosaic virus (TMV) in compound treated Nicotiana tabacum L.leaves assessed as curative effect at 250 ug/ml; type: functional
Tobacco mosaic virus [2] = assay: Antiviral activity against Tobacco mosaic virus (TMV) in compound treated Nicotiana tabacum L.leaves assessed as protective effect from local lesions at 500 ug/ml measured after 3 to 4 days; type: functional
Outline: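 Half-leaf test on same-age N. tabacum L. leaves: compound solution smeared on the left half, solvent on the right as control. Leaves were inoculated 12 h later by brush with TMV at 6 × 10-3 mg/mL on silicon carbide-dusted leaves, then rinsed with water. Local lesions were counted 3–4 days later, three repetitions. Inhibition % = (control lesions − treated lesions)/control lesions × 100.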

Tobacco mosaic virus [3] = assay: Antiviral activity against Tobacco mosaic virus (TMV) in compound treated Nicotiana tabacum L.leaves assessed as curative effect at 500 ug/ml; type: functional
Tobacco mosaic virus [4] = assay: Antiviral activity against Tobacco mosaic virus (TMV) in compound treated Nicotiana tabacum L.leaves assessed as curative effect from local lesions at 500 ug/ml measured after 3 to 4 days; type: functional
Tobacco mosaic virus [5] = assay: Antiviral activity against Tobacco mosaic virus (TMV) in compound treated Nicotiana tabacum L.leaves assessed as curative effect; type: functional, organism-based
Tobacco mosaic virus [6] = assay: Antiviral activity against Tobacco mosaic virus (TMV) in compound treated Nicotiana tabacum L.leaves assessed as curative effect at 125 ug/ml; type: functional

CC(C)OP(=O)(OC(C)C)C(NC(=S)N[C@@H](C)C1CCCCC1)c1ccccc1 (stereo not given in full)
Activity (Tobacco mosaic virus [1]): 36.7% | Activity (Tobacco mosaic virus [2]): 36.3% | Activity (Tobacco mosaic virus [3]): 50.4% | Activity (Tobacco mosaic virus [4]): 50.4% | EC50 (Tobacco mosaic virus [5]): 413 µg/mL (≈ 938 µM) | Activity (Tobacco mosaic virus [6]): 29%

CCCOP(=O)(OCCC)C(NC(=S)N[C@H](C)C1CCCCC1)c1ccccc1 (stereo not given in full)
Activity (Tobacco mosaic virus [2]): 37.9% | Activity (Tobacco mosaic virus [4]): 40.7%

CCCCOP(=O)(OCCCC)C(NC(=S)N[C@@H](C)C1CCCCC1)c1ccccc1 (stereo not given in full)
Activity (Tobacco mosaic virus [1]): 37.2% | Activity (Tobacco mosaic virus [2]): 36.3% | Activity (Tobacco mosaic virus [3]): 50.4% | Activity (Tobacco mosaic virus [4]): 50.4% | EC50 (Tobacco mosaic virus [5]): 379 µg/mL (≈ 809 µM) | Activity (Tobacco mosaic virus [6]): 32.9%

CC(C)OP(=O)(OC(C)C)C(NC(=S)N[C@@H](C)c1ccccc1)c1ccccc1 (stereo not given in full)
Activity (Tobacco mosaic virus [2]): 36.9% | Activity (Tobacco mosaic virus [4]): 36.8%

CC(C)OP(=O)(OC(C)C)C(NC(=S)N[C@H](C)c1ccccc1)c1ccccc1 (stereo not given in full)
Activity (Tobacco mosaic virus [2]): 46.3% | Activity (Tobacco mosaic virus [4]): 34.5%

CCCOP(=O)(OCCC)C(NC(=S)N[C@@H](C)c1ccccc1)c1ccccc1 (stereo not given in full)
Activity (Tobacco mosaic virus [1]): 37.7% | Activity (Tobacco mosaic virus [2]): 42.7% | Activity (Tobacco mosaic virus [3]): 50.5% | Activity (Tobacco mosaic virus [4]): 50.5% | EC50 (Tobacco mosaic virus [5]): 400 µg/mL (≈ 920 µM) | Activity (Tobacco mosaic virus [6]): 30.9%

CCOP(=O)(OCC)C(NC(=S)N[C@@H](C)c1ccccc1)c1ccccc1 (stereo not given in full)
Activity (Tobacco mosaic virus [2]): 37.6% | Activity (Tobacco mosaic virus [4]): 41.8%

CCCCOP(=O)(OCCCC)C(NC(=S)N[C@H](C)C1CCCCC1)c1ccccc1 (stereo not given in full)
Activity (Tobacco mosaic virus [2]): 33.7% | Activity (Tobacco mosaic virus [4]): 34.6%

CCOP(=O)(OCC)C(NC(=S)N[C@H](C)C1CCCCC1)c1ccccc1 (stereo not given in full)
Activity (Tobacco mosaic virus [2]): 33.1% | Activity (Tobacco mosaic virus [4]): 40.1%

CCCOP(=O)(OCCC)C(NC(=S)N[C@@H](C)C1CCCCC1)c1ccccc1 (stereo not given in full)
Activity (Tobacco mosaic virus [1]): 49% | Activity (Tobacco mosaic virus [2]): 30.9% | Activity (Tobacco mosaic virus [3]): 54.8% | Activity (Tobacco mosaic virus [4]): 54.3% | EC50 (Tobacco mosaic virus [5]): 240 µg/mL (≈ 544 µM) | Activity (Tobacco mosaic virus [6]): 39.1%

CNCC(=O)N[C@@H](CO)C(=O)N[C@H]1[C@H](O)[C@@H](O)[C@H](n2ccc(N)nc2=O)O[C@@H]1C(N)=O [NINGNANMYCIN]
Activity (Tobacco mosaic virus [1]): 50.7% | Activity (Tobacco mosaic virus [2]): 60.6% | Activity (Tobacco mosaic virus [3]): 56.2% | Activity (Tobacco mosaic virus [4]): 56.2% | EC50 (Tobacco mosaic virus [5]): 227 µg/mL (≈ 512 µM) | Activity (Tobacco mosaic virus [6]): 41.9%

CCCOP(=O)(OCCC)C(NC(=S)N[C@H](C)c1ccccc1)c1ccccc1 (stereo not given in full)
Activity (Tobacco mosaic virus [2]): 45.9% | Activity (Tobacco mosaic virus [4]): 41.9%

CC(C)OP(=O)(OC(C)C)C(NC(=S)N[C@H](C)C1CCCCC1)c1ccccc1 (stereo not given in full)
Activity (Tobacco mosaic virus [2]): 33.7% | Activity (Tobacco mosaic virus [4]): 34.6%

CCOP(=O)(OCC)C(NC(=S)N[C@H](C)c1ccccc1)c1ccccc1 (stereo not given in full)
Activity (Tobacco mosaic virus [2]): 42.6% | Activity (Tobacco mosaic virus [4]): 45.2%

CCOP(=O)(OCC)C(NC(=S)N[C@@H](C)C1CCCCC1)c1ccccc1 (stereo not given in full)
Activity (Tobacco mosaic virus [2]): 36.4% | Activity (Tobacco mosaic virus [4]): 36.3%
